Source: PubChem BioAssay
The source made the active and inactive calls.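 How the source made its calls, unless noted: active means growth inhibition above a set limit, 3 SD over mean compound inhibition, in both replicates (cut at about 43% in these data); inconclusive means above the limit in only one replicate; inactive means at or below the limit in both replicates.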

Test: Restrictive medium S. cerevisiae growth inhibition, OD615, pilot screen of yeast lifespan reduction project, restrictive growth control (AID 706);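 further: modified DeaD lifespan yeast strain shifted to restrictive glucose medium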
Conditions: OD615, 48 h, at 10 µM, active compounds read high
Procedure, shortened: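 material = engineered S. cerevisiae DeaD strain | buffer or medium = glucose-based CSMM-D restrictive medium | dosing = one concentration, 10 µM final, 0.25% DMSO | schedule = 4 h pre-growth plus 48 h compound exposure, 30 °C | detection = OD615 absorbance reading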

| SMILES | growth inhibition |
| --- | --- |
| CCCCCn1c(=O)[nH]c2cc(C(=O)NCc3ccc4c(c3)OCO4)ccc2c1=O | -10.7% (inactive) |
| O=C(C1=C(O)C(=O)N(CCc2ccccc2)C1c1cccnc1)c1ccco1 (stereo not given) | -2.02% (inactive) |
| Cc1ccc2c(c1)c(C)c(C)n2CC(O)Cn1nc(C)cc1C (stereo not given) | 3.35% (inactive) |
| CCOC(=O)N1CCC(NC(=O)C(Cc2ccccc2)NC(=O)C2CCCCC2)CC1 (stereo not given) | 3.73% (inactive) |
| c1coc(CNc2nc3sc4c(c3c3ncnn23)CCCC4)c1 | 0.565% (inactive) |
| COc1ccc(N2CCN(CCNC(=O)c3ccc(NC(=O)C4CCCO4)cc3)CC2)cc1 (stereo not given) | -9.71% (inactive) |
| Cc1cc(C)n(-c2cc(=O)n(C)c(=O)n2C)n1 | -9.85% (inactive) |
| Cc1ccnc(Sc2nc3c(c(=O)[nH]c(=O)n3C)n2CCCc2ccccc2)n1 | 2.31% (inactive) |
| Cc1ccc(Cn2c(Sc3nccc(C)n3)nc3c2c(=O)[nH]c(=O)n3C)cc1 | 2.41% (inactive) |
| Cc1ccc(CNC(=O)CCS(=O)(=O)c2cccc3nonc23)cc1 | -4.57% (inactive) |
| CCC(=O)Nc1cc(C)c(NC(=O)c2ccco2)cn1 | -13.9% (inactive) |
| CNC(=O)c1ccc(-c2sc3nc(N4CCOCC4)c4c(c3c2N)CCCC4)o1 | 17.2% (inactive) |
| CC(=O)NCC(=O)N(c1c(C)n(C)n(-c2ccccc2)c1=O)C1(C(=O)NC2CCCC2)CCCCC1 | -0.075% (inactive) |
| CCN(CC)S(=O)(=O)c1cc(Br)ccc1OC | -11.1% (inactive) |
| Cc1ccc(S(=O)(=O)N2CCC(C(=O)N[C@@H](C)C(=O)NCC3CCCO3)CC2)cc1 (stereo not given in full) | -9.68% (inactive) |
| COc1ccc(C2C3=C(CC(C)(C)CC3=O)Nc3n[nH]c(C)c32)cc1 (stereo not given) | -7.11% (inactive) |
| O=C(Nc1nnc(C2CC2)o1)c1ccc(S(=O)(=O)N2CCCc3ccccc32)cc1 | -2.5% (inactive) |
| C=CCNC(=O)c1ccc2c(c1)nnn2C | -12.7% (inactive) |
| COc1ccc(CNc2oc(COc3ccccc3)nc2C#N)cc1 | -2.3% (inactive) |
| N#C/C(=C1\CCCN1)c1ccc2ccccc2n1 | 3.25% (inactive) |

| SMILES | growth inhibition |
| --- | --- |
| OCC1(c2cc(C(F)(F)F)n[nH]2)CCCCC1 | -0.23% (inactive) |
| O=C(OCC(=O)N1CCN(C(=O)c2ccco2)CC1)C1=COCCO1 | -5.99% (inactive) |
| COc1ccc(Nc2ncnc3c2cnn3Cc2ccccc2)cc1 | 3.04% (inactive) |
| CCCSc1nc(N)c2c3c(sc2n1)CN(C)CC3 | -3.27% (inactive) |
| CC(NC(=O)C(C)(C)C)c1nc2ccccc2n1C (stereo not given) | 5.71% (inactive) |
| CC1CN(C(=O)c2ccccc2C(=O)c2ncc[nH]2)CC(C)O1 (stereo not given) | 14.7% (inactive) |
| S=c1nc(-c2ccccc2)n(CCN2CCOCC2)c2c1CCCC2 | 19.1% (inactive) |
| CCCCCCn1c(SCC(=O)c2ccccc2)nc2c1c(=O)[nH]c(=O)n2C | 42.6% (active) |
| COCC(=O)NCc1nc2ccccc2[nH]1 | -0.605% (inactive) |
| COC(=O)CCC(=O)Oc1ccc(OC(=O)CCC(=O)OC)cc1 | 2.51% (inactive) |
| CC1Cc2ccccc2N1C(=O)CCS(=O)(=O)c1cccc2nonc12 (stereo not given) | 10.7% (inactive) |
| O=C(CN1CCN(c2ccccn2)CC1)Nc1cccc(C(F)(F)F)c1 | 5.07% (inactive) |
| CCN(CC)C(=O)c1cn(CC)c(=O)c2cc(OC)c(OC)cc12 | 2.04% (inactive) |
| CC1(C)Cc2c(sc3c2c(=N)n(Cc2ccco2)c(=O)n3CC(=O)Nc2cccc(Cl)c2)CO1 | -8.69% (inactive) |
| CCCCCn1c(=O)[nH]c2cc(C(=O)NCCCN(CC)CC)ccc2c1=O | -0.04% (inactive) |
| CCOC(=O)C1CCN(C(=O)c2ccc(NC(=O)C3CCCO3)cc2)CC1 (stereo not given) | -7.09% (inactive) |
| Cc1sc(NC(=O)c2ccco2)c(C(c2cccnc2)N2CCN(c3ccc(F)cc3)CC2)c1C (stereo not given) | 6.02% (inactive) |
| CCN(CC)S(=O)(=O)c1ccc(NC(=O)Cn2c(=O)oc3ccccc32)cc1 | -11.6% (inactive) |
| c1ccc(Nc2nc(N3CCCCC3)nc(N3CCNCC3)n2)cc1 | -6.95% (inactive) |
| Nc1ncnc2c1ncn2C1CCC(CO)C(O)C1 (stereo not given) | -0.275% (inactive) |

Test: viability gain of MRP-1-high H69AR cells under doxorubicin, pilot screen, MRP-1 activator project, CellTiter-Glo, duplicate (AID 807;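 active means viability increase at or above a cutoff of the median across tested compounds plus 3 SD, cut at about 8.5% in these data, passing the limit was not always enough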;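 further: compound pretreatment 18-22 h then 72 h combined with doxorubicin; 0% = doxorubicin alone and 100% = vehicle without doxorubicin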)
Conditions: H69AR viability with doxorubicin, CellTiter-Glo luminescence; at 10 µM; active compounds read high

| SMILES | viability increase |
| --- | --- |
| CCCCCn1c(=O)[nH]c2cc(C(=O)NCc3ccc4c(c3)OCO4)ccc2c1=O | -6.7% (inactive) |
| O=C(C1=C(O)C(=O)N(CCc2ccccc2)C1c1cccnc1)c1ccco1 (stereo not given) | -3.61% (inactive) |
| Cc1ccc2c(c1)c(C)c(C)n2CC(O)Cn1nc(C)cc1C (stereo not given) | -4.76% (inactive) |
| CCOC(=O)N1CCC(NC(=O)C(Cc2ccccc2)NC(=O)C2CCCCC2)CC1 (stereo not given) | -2.92% (inactive) |
| c1coc(CNc2nc3sc4c(c3c3ncnn23)CCCC4)c1 | -2.99% (inactive) |
| COc1ccc(N2CCN(CCNC(=O)c3ccc(NC(=O)C4CCCO4)cc3)CC2)cc1 (stereo not given) | -1.61% (inactive) |
| Cc1cc(C)n(-c2cc(=O)n(C)c(=O)n2C)n1 | -2.96% (inactive) |
| Cc1ccnc(Sc2nc3c(c(=O)[nH]c(=O)n3C)n2CCCc2ccccc2)n1 | -2.18% (inactive) |
| Cc1ccc(Cn2c(Sc3nccc(C)n3)nc3c2c(=O)[nH]c(=O)n3C)cc1 | -2.6% (inactive) |
| Cc1ccc(CNC(=O)CCS(=O)(=O)c2cccc3nonc23)cc1 | -0.35% (inactive) |
| CCC(=O)Nc1cc(C)c(NC(=O)c2ccco2)cn1 | 0.56% (inactive) |
| CNC(=O)c1ccc(-c2sc3nc(N4CCOCC4)c4c(c3c2N)CCCC4)o1 | -7.88% (inactive) |
| CC(=O)NCC(=O)N(c1c(C)n(C)n(-c2ccccc2)c1=O)C1(C(=O)NC2CCCC2)CCCCC1 | -0.84% (inactive) |
| CCN(CC)S(=O)(=O)c1cc(Br)ccc1OC | -4.03% (inactive) |
| Cc1ccc(S(=O)(=O)N2CCC(C(=O)N[C@@H](C)C(=O)NCC3CCCO3)CC2)cc1 (stereo not given in full) | -2.65% (inactive) |
| COc1ccc(C2C3=C(CC(C)(C)CC3=O)Nc3n[nH]c(C)c32)cc1 (stereo not given) | -4.1% (inactive) |
| O=C(Nc1nnc(C2CC2)o1)c1ccc(S(=O)(=O)N2CCCc3ccccc32)cc1 | -5.31% (inactive) |
| C=CCNC(=O)c1ccc2c(c1)nnn2C | -0.65% (inactive) |
| COc1ccc(CNc2oc(COc3ccccc3)nc2C#N)cc1 | -2.11% (inactive) |
| N#C/C(=C1\CCCN1)c1ccc2ccccc2n1 | -4.02% (inactive) |

| SMILES | viability increase |
| --- | --- |
| OCC1(c2cc(C(F)(F)F)n[nH]2)CCCCC1 | -2.12% (inactive) |
| O=C(OCC(=O)N1CCN(C(=O)c2ccco2)CC1)C1=COCCO1 | -3.83% (inactive) |
| COc1ccc(Nc2ncnc3c2cnn3Cc2ccccc2)cc1 | 1.14% (inactive) |
| CCCSc1nc(N)c2c3c(sc2n1)CN(C)CC3 | -2.7% (inactive) |
| CC(NC(=O)C(C)(C)C)c1nc2ccccc2n1C (stereo not given) | -3.14% (inactive) |
| CC1CN(C(=O)c2ccccc2C(=O)c2ncc[nH]2)CC(C)O1 (stereo not given) | -1.55% (inactive) |
| S=c1nc(-c2ccccc2)n(CCN2CCOCC2)c2c1CCCC2 | -4.18% (inactive) |
| CCCCCCn1c(SCC(=O)c2ccccc2)nc2c1c(=O)[nH]c(=O)n2C | -7.17% (inactive) |
| COCC(=O)NCc1nc2ccccc2[nH]1 | -1.85% (inactive) |
| COC(=O)CCC(=O)Oc1ccc(OC(=O)CCC(=O)OC)cc1 | -4.94% (inactive) |
| CC1Cc2ccccc2N1C(=O)CCS(=O)(=O)c1cccc2nonc12 (stereo not given) | -6.45% (inactive) |
| O=C(CN1CCN(c2ccccn2)CC1)Nc1cccc(C(F)(F)F)c1 | -1.96% (inactive) |
| CCN(CC)C(=O)c1cn(CC)c(=O)c2cc(OC)c(OC)cc12 | -3.37% (inactive) |
| CC1(C)Cc2c(sc3c2c(=N)n(Cc2ccco2)c(=O)n3CC(=O)Nc2cccc(Cl)c2)CO1 | -6.27% (inactive) |
| CCCCCn1c(=O)[nH]c2cc(C(=O)NCCCN(CC)CC)ccc2c1=O | -4.48% (inactive) |
| CCOC(=O)C1CCN(C(=O)c2ccc(NC(=O)C3CCCO3)cc2)CC1 (stereo not given) | -2.64% (inactive) |
| Cc1sc(NC(=O)c2ccco2)c(C(c2cccnc2)N2CCN(c3ccc(F)cc3)CC2)c1C (stereo not given) | -5.73% (inactive) |
| CCN(CC)S(=O)(=O)c1ccc(NC(=O)Cn2c(=O)oc3ccccc32)cc1 | -3.33% (inactive) |
| c1ccc(Nc2nc(N3CCCCC3)nc(N3CCNCC3)n2)cc1 | -8.19% (inactive) |
| Nc1ncnc2c1ncn2C1CCC(CO)C(O)C1 (stereo not given) | -3.38% (inactive) |
